Measurements from ChEMBL document CHEMBL5303300, “EUbOPEN Chemogenomics Library - Multiplex” (2023).
Values joined by “and” are separate entries in the source; they are usually repeats but may differ in a detail not shown here. Equal values may be shown once.

Test system: Fibroblast
Test: Multiplex assay against human fibroblast
Assay type: toxicity, cell-based
Conditions: number of replicates 2
Procedure, shortened: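 Imaging took place on a CQ1 microscope at 37°C and 5% CO2 once compound had been added to live cells stained at seeding with Hoechst33342, BioTracker Green Microtubule Cytoskeleton Dye, MitoTracker Red and Annexin V Alexa Fluor 680. CellPathfinder machine-learning gating classed cells as Hoechst high-intensity objects or normal cells, classed normal cells as having healthy, pyknosed or fragmented nuclei, and classed pyknosed cells as mitotic or apoptotic. Tubulin, mitochondrial-mass and membrane-permeability phenotypes are per cents of the healthy-nucleus cells.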

[1] = 12 h, 1 µM, compound concentration 1 uM
[2] = 12 h, 10 µM, compound concentration 10 uM
[3] = 24 h, 1 µM, compound concentration 1 uM
[4] = 24 h, 10 µM, compound concentration 10 uM
[5] = 48 h, 1 µM, compound concentration 1 uM
[6] = 48 h, 10 µM, compound concentration 10 uM

**Q.** Which results are given for `CC(C)S(=O)(=O)c1ccccc1Nc1nc(N[C@@H]2CCCN(CCCCCCCNC(=O)COc3cccc4c3C(=O)N(C3CCC(=O)NC3=O)C4=O)C2)ncc1Cl` (some centres not stated)?
**A.** Population Apoptotic (%) [1]: 55% and 64%; Population Fragmented Nuclei (%) [1]: 12% and 11%; Population Healthy Nuclei (%) [1]: 50%; Population Hoechst High Intensity Objects (%) [1]: 0%; Population Membrane Permeable-Phenotype (%) [1]: 15% and 11%; Population Mitochondria Different-Phenotype (%) [1]: 4% and 2%; Population Mitotic Cells (%) [1]: 44% and 35%; Population Normal (%) [1]: 100%; Population Pyknosed Nuclei (%) [1]: 37% and 38%; Population Tubulin-Different-Phenotype (%) [1]: 40% and 37%; Total Cell Count [1]: 181 and 196; Population Apoptotic (%) [2]: 65% and 48%; Population Fragmented Nuclei (%) [2]: 12% and 16%; Population Healthy Nuclei (%) [2]: 42% and 33%; Population Hoechst High Intensity Objects (%) [2]: 0% and 1%; Population Membrane Permeable-Phenotype (%) [2]: 56% and 36%; Population Mitochondria Different-Phenotype (%) [2]: 22% and 30%; Population Mitotic Cells (%) [2]: 34% and 52%; Population Normal (%) [2]: 99% and 98%; Population Pyknosed Nuclei (%) [2]: 44% and 49%; Population Tubulin-Different-Phenotype (%) [2]: 72% and 32%; Total Cell Count [2]: 231 and 205; Population Apoptotic (%) [3]: 68% and 83%; Population Fragmented Nuclei (%) [3]: 10%; Population Healthy Nuclei (%) [3]: 51%; Population Hoechst High Intensity Objects (%) [3]: 0%; Population Membrane Permeable-Phenotype (%) [3]: 7% and 4%; Population Mitochondria Different-Phenotype (%) [3]: 9% and 4%; Population Mitotic Cells (%) [3]: 31% and 16%; Population Normal (%) [3]: 99% and 100%; Population Pyknosed Nuclei (%) [3]: 37%; Population Tubulin-Different-Phenotype (%) [3]: 27% and 15%; Total Cell Count [3]: 171 and 175; Population Apoptotic (%) [4]: 74% and 79%; Population Fragmented Nuclei (%) [4]: 13% and 14%; Population Healthy Nuclei (%) [4]: 32% and 33%; Population Hoechst High Intensity Objects (%) [4]: 1%; Population Membrane Permeable-Phenotype (%) [4]: 32% and 19%; Population Mitochondria Different-Phenotype (%) [4]: 36% and 39%; Population Mitotic Cells (%) [4]: 26% and 20%; Population Normal (%) [4]: 98%; Population Pyknosed Nuclei (%) [4]: 53% and 51%; Population Tubulin-Different-Phenotype (%) [4]: 68% and 75%; Total Cell Count [4]: 188 and 232; Population Apoptotic (%) [5]: 63% and 73%; Population Fragmented Nuclei (%) [5]: 15% and 12%; Population Healthy Nuclei (%) [5]: 44% and 43%; Population Hoechst High Intensity Objects (%) [5]: 0%; Population Membrane Permeable-Phenotype (%) [5]: 18% and 9%; Population Mitochondria Different-Phenotype (%) [5]: 5% and 8%; Population Mitotic Cells (%) [5]: 36% and 26%; Population Normal (%) [5]: 99% and 100%; Population Pyknosed Nuclei (%) [5]: 40% and 43%; Population Tubulin-Different-Phenotype (%) [5]: 31% and 36%; Total Cell Count [5]: 173 and 163; Population Apoptotic (%) [6]: 79% and 83%; Population Fragmented Nuclei (%) [6]: 17% and 13%; Population Healthy Nuclei (%) [6]: 36% and 32%; Population Hoechst High Intensity Objects (%) [6]: 2% and 0%; Population Membrane Permeable-Phenotype (%) [6]: 36% and 34%; Population Mitochondria Different-Phenotype (%) [6]: 14% and 22%; Population Mitotic Cells (%) [6]: 20% and 16%; Population Normal (%) [6]: 97% and 99%; Population Pyknosed Nuclei (%) [6]: 46% and 53%; Population Tubulin-Different-Phenotype (%) [6]: 73% and 60%; Total Cell Count [6]: 196 and 232

**Q.** With `Cc1cn(CCN2CCN(c3ccccc3-c3cc(C#N)cc(C(=O)NCCCN4CCCC4)c3)CC2)c2ccccc12` as the compound, how does the “Population Apoptotic (%)” value [1] read?
**A.** 16% and 47%

**Q.** What about the “Population Fragmented Nuclei (%)” value [1] of the same compound?
**A.** 13% and 14%

**Q.** And the “Population Healthy Nuclei (%)” value [1]?
**A.** 70% and 63%

**Q.** And the “Population Hoechst High Intensity Objects (%)” value [1]?
**A.** 0%

**Q.** And the “Population Membrane Permeable-Phenotype (%)” value [1]?
**A.** 10% and 8%

**Q.** What about the “Population Mitochondria Different-Phenotype (%)” value [1] of the same compound?
**A.** 1% and 5%

**Q.** And the “Population Mitotic Cells (%)” value [1]?
**A.** 83% and 52%

**Q.** What about the “Population Normal (%)” value [1] of the same compound?
**A.** 100%

**Q.** And the “Population Pyknosed Nuclei (%)” value [1]?
**A.** 16% and 21%

**Q.** What about the “Population Tubulin-Different-Phenotype (%)” value [1] of the same compound?
**A.** 41% and 35%

**Q.** And the “Total Cell Count” value [1]?
**A.** 222 and 214

**Q.** What about the “Population Apoptotic (%)” value [2] of the same compound?
**A.** 40% and 37%

**Q.** What about the “Population Fragmented Nuclei (%)” value [2] of the same compound?
**A.** 28% and 31%

**Q.** What about the “Population Healthy Nuclei (%)” value [2] of the same compound?
**A.** 51% and 56%

**Q.** And the “Population Hoechst High Intensity Objects (%)” value [2]?
**A.** 0%

**Q.** And the “Population Membrane Permeable-Phenotype (%)” value [2]?
**A.** 7% and 5%

**Q.** What about the “Population Mitochondria Different-Phenotype (%)” value [2] of the same compound?
**A.** 20% and 17%

**Q.** And the “Population Mitotic Cells (%)” value [2]?
**A.** 59% and 62%

**Q.** What about the “Population Normal (%)” value [2] of the same compound?
**A.** 100%

**Q.** And the “Population Pyknosed Nuclei (%)” value [2]?
**A.** 19% and 12%

**Q.** And the “Population Tubulin-Different-Phenotype (%)” value [2]?
**A.** 82% and 83%

**Q.** What about the “Total Cell Count” value [2] of the same compound?
**A.** 248 and 358

**Q.** And the “Population Apoptotic (%)” value [3]?
**A.** 33% and 60%

**Q.** What about the “Population Fragmented Nuclei (%)” value [3] of the same compound?
**A.** 14% and 20%

**Q.** What about the “Population Healthy Nuclei (%)” value [3] of the same compound?
**A.** 73% and 65%

**Q.** And the “Population Hoechst High Intensity Objects (%)” value [3]?
**A.** 0%

**Q.** And the “Population Membrane Permeable-Phenotype (%)” value [3]?
**A.** 5% and 3%

**Q.** What about the “Population Mitochondria Different-Phenotype (%)” value [3] of the same compound?
**A.** 3% and 10%

**Q.** And the “Population Mitotic Cells (%)” value [3]?
**A.** 66% and 39%

**Q.** What about the “Population Normal (%)” value [3] of the same compound?
**A.** 100%

**Q.** What about the “Population Pyknosed Nuclei (%)” value [3] of the same compound?
**A.** 11% and 13%

**Q.** And the “Population Tubulin-Different-Phenotype (%)” value [3]?
**A.** 37% and 33%

**Q.** And the “Total Cell Count” value [3]?
**A.** 209 and 243

**Q.** What about the “Population Apoptotic (%)” value [4] of the same compound?
**A.** 81% and 82%

**Q.** And the “Population Fragmented Nuclei (%)” value [4]?
**A.** 17% and 27%

**Q.** And the “Population Healthy Nuclei (%)” value [4]?
**A.** 57% and 55%

**Q.** And the “Population Hoechst High Intensity Objects (%)” value [4]?
**A.** 0%

**Q.** What about the “Population Membrane Permeable-Phenotype (%)” value [4] of the same compound?
**A.** 2%

**Q.** And the “Population Mitochondria Different-Phenotype (%)” value [4]?
**A.** 51% and 58%

**Q.** What about the “Population Mitotic Cells (%)” value [4] of the same compound?
**A.** 18% and 17%

**Q.** And the “Population Normal (%)” value [4]?
**A.** 99%

**Q.** What about the “Population Pyknosed Nuclei (%)” value [4] of the same compound?
**A.** 25% and 17%

**Q.** What about the “Population Tubulin-Different-Phenotype (%)” value [4] of the same compound?
**A.** 93% and 88%

**Q.** And the “Total Cell Count” value [4]?
**A.** 197 and 332

**Q.** What about the “Population Apoptotic (%)” value [5] of the same compound?
**A.** 44% and 76%

**Q.** What about the “Population Fragmented Nuclei (%)” value [5] of the same compound?
**A.** 19% and 24%

**Q.** What about the “Population Healthy Nuclei (%)” value [5] of the same compound?
**A.** 77% and 70%

**Q.** And the “Population Hoechst High Intensity Objects (%)” value [5]?
**A.** 0%

**Q.** What about the “Population Membrane Permeable-Phenotype (%)” value [5] of the same compound?
**A.** 2% and 3%

**Q.** And the “Population Mitochondria Different-Phenotype (%)” value [5]?
**A.** 0% and 3%

**Q.** What about the “Population Mitotic Cells (%)” value [5] of the same compound?
**A.** 55% and 23%

**Q.** And the “Population Normal (%)” value [5]?
**A.** 100% and 99%

**Q.** And the “Population Pyknosed Nuclei (%)” value [5]?
**A.** 3% and 5%

**Q.** What about the “Population Tubulin-Different-Phenotype (%)” value [5] of the same compound?
**A.** 23% and 17%

**Q.** And the “Total Cell Count” value [5]?
**A.** 241 and 237

**Q.** What about the “Population Apoptotic (%)” value [6] of the same compound?
**A.** 95%

**Q.** And the “Population Fragmented Nuclei (%)” value [6]?
**A.** 9% and 17%

**Q.** What about the “Population Healthy Nuclei (%)” value [6] of the same compound?
**A.** 46% and 62%

**Q.** What about the “Population Hoechst High Intensity Objects (%)” value [6] of the same compound?
**A.** 1% and 0%

**Q.** What about the “Population Membrane Permeable-Phenotype (%)” value [6] of the same compound?
**A.** 6% and 1%

**Q.** And the “Population Mitochondria Different-Phenotype (%)” value [6]?
**A.** 75% and 67%

**Q.** What about the “Population Mitotic Cells (%)” value [6] of the same compound?
**A.** 4%

**Q.** And the “Population Normal (%)” value [6]?
**A.** 98% and 99%

**Q.** What about the “Population Pyknosed Nuclei (%)” value [6] of the same compound?
**A.** 43% and 19%

**Q.** What about the “Population Tubulin-Different-Phenotype (%)” value [6] of the same compound?
**A.** 93% and 91%

**Q.** What about the “Total Cell Count” value [6] of the same compound?
**A.** 144 and 240
